Values after ≈ are worked out from the molar mass of the structure shown. Structures can show the parent of a compound that is named as a salt.
Legend:
[1] = tested on: Plasmodium falciparum; assay: Antimalarial activity against multidrug-resistant Plasmodium falciparum K1 by [3H]hypoxanthine uptake; type: functional, organism-based
How it was run: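 P. falciparum K1 kept in continuous culture; in vitro microculture radioisotope method. IC50 taken as the concentration giving 50% reduction in parasite growth, read as uptake of [3H]hypoxanthine. Dihydroartemisinin as positive control.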

[2] = tested on: NCI-H187; assay: Cytotoxicity against human NCI-H187 cells by colorimetric method; type: functional, cell-based
How it was run: (§1)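 Colorimetric cytotoxicity assay following Skehan and co-workers. Cells: BC-1 (human breast cancer) and NCI-H187 (human small cell lung cancer). IC50 values reported in μM. Ellipticine served as the standard positive control.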

[3] = Cytotoxicity against human BC1 cells by colorimetric method; type: functional, cell-based; how it was run: as §1
[4] = tested on: KB; assay: Cytotoxicity against human KB cells by colorimetric method; type: functional, cell-based
[5] = tested on: Mycobacterium tuberculosis; assay: Antimycobacterial activity against Mycobacterium tuberculosis H37Ra by microplate alamar blue assay; type: functional
How it was run: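 M. tuberculosis H37Ra tested by microplate Alamar Blue assay, value reported as MIC. Isoniazid and kanamycin sulfate as reference compounds.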

Structure (SMILES) | IC50 [1] | IC50 [2] | IC50 [3] | IC50 [4] | MIC [5]
CC(O)CCC/C=C/C(O)C(O)/C=C/c1c(CC(O)C(C)(C)O)ccc(O)c1C=O (stereo unspecified) | > 47.3 µM | > 47.3 µM | > 47.3 µM | > 47.3 µM | 474 µM (≈ 200 µg/mL)
C/C=C(\C)C(=O)C(C)C(O)C(C)C(=O)O[C@H]1C=COC=C2C[C@@]3(SC)C(=O)N4c5c(O)cccc5[C@@H](O)[C@@]4(SC)C(=O)N3[C@@H]21 (stereo partly specified) | 2.95 µM | 20.3 µM | > 31 µM | > 31 µM | 1.24 µM (≈ 0.8 µg/mL)
CCCCC/C=C/C(O)C(O)/C=C/c1c(CC(O)C(C)(C)O)ccc(O)c1CO (stereo unspecified) | > 49 µM | > 49 µM | > 49 µM | > 49 µM | 245 µM (≈ 100 µg/mL)
O=C1c2c(O)cccc2[C@H](O)[C@H](O)[C@H]1O | > 95.2 µM | 56.6 µM | > 95.2 µM | > 95.2 µM | 952 µM (≈ 200 µg/mL)
CCCC(=O)CC/C=C/[C@H](O)[C@@H]1O[C@H]1CO | > 30.3 µM | > 30.3 µM | > 30.3 µM | > 30.3 µM | > 303 µM
C[C@H]1[C@@H](O)O[C@@H]2O[C@@]3(C)CC[C@H]4[C@H](C)CC[C@@H]1[C@@]24OO3 [ARTENIMOL] | 0.004 µM | – | – | – | –
C/C=C(\C)C(=O)C(C)C(O)C(C)C(=O)O[C@H]1C=COC=C2C[C@@]3(SC)C(=O)N4[C@H]5C(=CC=C[C@@H]5O)[C@@H](O)[C@@]4(SC)C(=O)N3[C@@H]21 (stereo partly specified) | > 30.9 µM | 22.9 µM | 29.2 µM | > 30.9 µM | 155 µM (≈ 100 µg/mL)
C/C=C/C(C=O)=C\C=C\C(O)C(O)[C@@H]1O[C@H]1CO (relative stereo) | > 78.7 µM | > 78.7 µM | > 78.7 µM | > 78.7 µM | > 787 µM
NNC(=O)c1ccncc1 [ISONIAZID] | – | – | – | – | 0.29 µM (≈ 0.0398 µg/mL)
NC[C@H]1O[C@H](O[C@H]2[C@H](O)[C@@H](O[C@H]3O[C@H](CO)[C@@H](O)[C@H](N)[C@H]3O)[C@H](N)C[C@@H]2N)[C@H](O)[C@@H](O)[C@@H]1O [KANAMYCIN SULFATE] | – | – | – | – | 3.43 µM
CS[C@@]12CC3=CC=C[C@H](O)[C@H]3N1C(=O)[C@]1(SC)CC3=COC=C[C@H](O)[C@H]3N1C2=O | > 46 µM | > 46 µM | > 46 µM | > 46 µM | 7.14 µM (≈ 3.1 µg/mL)
Cc1c2ccncc2c(C)c2c1[nH]c1ccccc12 [ELLIPTECINE] | – | 1.59 µM | 5.93 µM | 5.41 µM | –

Reference: ChEMBL document CHEMBL1158073, “Bioactive compounds from the seed fungus Menisporopsis theobromae BCC 3975” (J Nat Prod, 2006)
